Source: ChEMBL document CHEMBL1144904, “Isoquine and related amodiaquine analogues: a new generation of improved 4-aminoquinoline antimalarials” (J Med Chem, 2003)

Legend:
Plasmodium falciparum [1] = assay: In vitro antimalarial activity against Plasmodium falciparum HB; format: functional, organism-based
How it was run: (§1)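 Parasites kept in continuous culture in human erythrocytes in RPMI 1640 with 25 mM HEPES, 32 mM NaHCO3 and 10% human serum, gassed 3% O2/4% CO2/93% N2. 48-h assay at 2% parasitemia, 0.5% haematocrit, drugs from DMSO stocks diluted in medium, triplicate. [3H]-hypoxanthine added at 24 h, further 24 h at 37 °C, scintillation counting. IC50 by probit interpolation of log dose–response.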

Plasmodium falciparum [2] = assay: In vitro antimalarial activity against chloroquine-resistant Plasmodium falciparum K1; format: functional, organism-based; how it was run: as §1
Plasmodium yoelii = assay: […] against Plasmodium yoelii NS in peter 4-day assay; format: functional; conditions: 96 h, in the assay text read “In vivo” for “In vitro”
How it was run: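 Male CD-1 mice (n = 5 per dose group) infected ip with 10^6 parasitized erythrocytes in PBS. Oral gavage dosing at time 0 (2 h post-inoculation) and on days 1, 2 and 3, at 25, 10, 3, 1, 0.3 and 0.1 mg/kg. On day 4, Giemsa-stained tail-blood films were read microscopically for parasite density, and ED50 was derived.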

Compound | IC50 (Plasmodium falciparum [1]) [nM] | IC50 (Plasmodium falciparum [2]) [nM] | ED50 (Plasmodium yoelii) [mg/kg]
CC(C)NCc1ccc(Nc2ccnc3cc(Cl)ccc23)cc1O | 20.2 | 26.2 | 
Oc1cc(Nc2ccnc3cc(Cl)ccc23)ccc1CN1CCCCC1 | 9.07 | 20.3 | 
CCN(CC)Cc1ccc(Nc2ccnc3cc(Cl)ccc23)cc1O | 9.02 |  | 
CN(C)Cc1ccc(Nc2ccnc3cc(Cl)ccc23)cc1O | 14.8 | 18.6 | 
Oc1cc(Nc2ccnc3cc(Cl)ccc23)ccc1CN1CCOCC1 | 97.2 | 112 | 
CCCCN(CCCC)Cc1ccc(Nc2ccnc3cc(Cl)ccc23)cc1O | 51.9 | 37.2 | 
CCN(CC)Cc1cc(Nc2ccnc3cc(Cl)ccc23)ccc1O.Cl |  | 15.1 | 7.65
Oc1cc(Nc2ccnc3cc(Cl)ccc23)ccc1CN1CCCC1 | 28.4 | 21.8 | 
CCCN(CCC)Cc1ccc(Nc2ccnc3cc(Cl)ccc23)cc1O | 19.8 | 30.6 | 
CCNCc1ccc(Nc2ccnc3cc(Cl)ccc23)cc1O [DESETHYL ISOQUINE] | 16.2 | 32.4 | 
CC(C)(C)NCc1ccc(Nc2ccnc3cc(Cl)ccc23)cc1O [GSK-369796] | 30 | 32.8 | 
CCN(CC)Cc1ccc(Nc2ccnc3cc(Cl)ccc23)cc1O [ISOQUINE] |  |  | 2.65
